Tb hexokinase: blocks Trypanosoma brucei hexokinase 1 activity; recombinant TbHK1, G6PDH-coupled NADH A340; inhibition, % at 10 µM; 220,000 tested, 0.11% active;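 active = inhibition of 50% or more in the single-dose primary screen; inactive = inhibition below 50%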
PHOSPHO1 block: PHOSPHO1 (human) inhibition; recombinant PHOSPHO1, absorbance phosphatase assay; inhibition, % at 13.3 µM; 290,000 tested, 1.1% active; Q8TCT1; in the data active = inhibition above about 60%
Target sequence (Q8TCT1 whole entry, looked up): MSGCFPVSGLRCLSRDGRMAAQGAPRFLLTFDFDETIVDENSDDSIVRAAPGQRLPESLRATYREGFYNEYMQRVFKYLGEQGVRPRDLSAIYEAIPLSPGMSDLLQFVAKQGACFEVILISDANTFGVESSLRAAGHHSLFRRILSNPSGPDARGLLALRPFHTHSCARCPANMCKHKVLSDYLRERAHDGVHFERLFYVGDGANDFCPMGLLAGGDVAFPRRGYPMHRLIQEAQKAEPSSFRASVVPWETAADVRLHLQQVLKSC
PfGluPho inh: PfG6PD (Plasmodium falciparum) enzyme inhibition | PfGluPho enzyme, NADPH resazurin-diaphorase fluorescence | inhibition, % at 20 µM | 350,000 tested, 0.78% active;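 active = inhibition reaching at least a set limit at 20 µM in the primary screen, cut at about 59% in these data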
PGE2 EP2 inh: blocks the human prostaglandin E2 receptor EP2; P43116; C6 glioma cells expressing human EP2, cAMP TR-FRET; cells stimulated with saturating PGE2; inhibition, % at 25 µM; 260,000 tested, 0.52% active;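 active = percent inhibition above 40 after rounding to a whole number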;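 note: rat C6 glioma host cells with rolipram phosphodiesterase inhibitor present; the protocol text gives 20 µM as final concentration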
Target sequence (P43116 whole entry, looked up): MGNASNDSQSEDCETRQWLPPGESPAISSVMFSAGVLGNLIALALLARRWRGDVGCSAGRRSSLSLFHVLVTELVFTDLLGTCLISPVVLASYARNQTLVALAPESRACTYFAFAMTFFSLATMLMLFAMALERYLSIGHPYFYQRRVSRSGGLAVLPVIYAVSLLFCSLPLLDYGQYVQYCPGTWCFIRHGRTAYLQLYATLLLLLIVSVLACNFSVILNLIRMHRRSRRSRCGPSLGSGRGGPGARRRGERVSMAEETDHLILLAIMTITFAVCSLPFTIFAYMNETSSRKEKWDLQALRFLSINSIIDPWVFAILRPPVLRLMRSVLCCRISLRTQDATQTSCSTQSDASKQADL
EP2 mod: modulators of human EP2 prostaglandin E2 receptor. induction, % at 25 µM. AID 940. 260,000 tested, 0.83% active. EP2-expressing cells, cAMP HTRF FRET, PGE2 co-stimulation;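 active = compounds whose cAMP rise, as percent of the full-agonist control response, exceeds 60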;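 note: rat C6 glioma line stably carrying human EP2 under a CMV promoter; the protocol text gives 20 µM as final concentration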
HKDC1 inh: inhibitors of human hexokinase HKDC1; inhibition, % at 20 µM; Q2TB90; recombinant HKDC1, G6PDH/diaphorase resazurin coupled fluorescence; 340,000 tested, 0.16% active;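 active = inhibition above about 35% when tested at 20 µM, limit read from the data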
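Incubation: 90 min at room temperature in dark / Material: recombinant HKDC1 (HK5) hexokinase enzyme, produced in-house / Quantity: enzyme 5 µg/mL final / Compound: one dose of 20 µM, 1% DMSO / Reagent: glucose and ATP substrates / Buffer or medium: Tris pH 8.0 buffer with MgCl2, Tween-20, BSA, BME / Technique: resorufin fluorescence at 613 nm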
Numbers stand for hits; – = inactive; · = no result shown. The list is not random: actives were taken first. Their share in the collection is about 2.5%.

SMILES	Tb hexokinase	PHOSPHO1 block	PfGluPho inh	PGE2 EP2 inh	EP2 mod	HKDC1 inh
COc1cc(Cl)c(C2C(C#N)=C(N)OC3=C2C(=O)CC(C)(C)C3)cc1OC (stereo not drawn)	·	·	·	–	–	·
Cc1nn(C(C)c2n[nH]c(=S)n2-c2ccc(F)cc2)c(C)c1[N+](=O)[O-] (stereo not drawn)	–	–	–	–	–	–
OC1(c2ccccc2F)CCN(Cc2cncn2Cc2ccccc2)CC1	·	·	·	–	–	·
CCOC(=O)CSc1nnc(CNc2cccc(Cl)c2)o1	·	·	·	–	–	·
Cc1cccc(N2CSC3=C(C#N)C(c4ccc(C)o4)CC(=O)N3C2)c1 (stereo not drawn)	–	76	·	–	–	·
COc1ccc(C(=O)CSc2nnc(-c3ccc(OC)c(OC)c3)o2)cc1	·	·	·	59	–	·
COc1cc2c(cc1O)[C@@H](c1cc(O)c(O)c(OC)c1)[C@](O)(C(=O)O)[C@@H](CO)[C@@H]2O	·	·	·	53.7	–	·
COc1ccc(N2CC(C(=O)N/N=C/c3ccccc3)CC2=O)cc1 (stereo not drawn)	–	–	–	–	–	–
COc1cc2cc(CN(Cc3cccs3)C(=O)Nc3ccccc3Cl)c(=O)[nH]c2cc1OC	·	·	·	–	–	·
CNC[C@@H](O)c1ccc(O)c(O)c1	·	·	·	–	82.1	·
O=C(COc1ccc(S(=O)(=O)N2CCCC2)cc1)NCc1ccccc1Cl	·	·	·	–	–	·
Cc1ccc(-c2cc(C(=O)O)c3cc(Br)ccc3n2)o1	–	–	75.3	–	–	–
C[N@@+]1(Cc2ccc(Cl)c(Cl)c2)CCC[C@@H]1c1ccc[n+](Cc2ccc(Cl)c(Cl)c2)c1	·	·	·	50.3	–	·
CC1CCN(C(c2cc3cc4c(cc3[nH]c2=O)OCCO4)c2nnnn2Cc2ccc(F)cc2)CC1 (stereo not drawn)	·	·	·	–	–	·
Cn1ccnc1Sc1nc(Nc2cccc(Cl)c2)nc(N2CCOCC2)n1	–	–	–	–	61	–
CCOc1ccc2[nH]c(=O)c(CN(C(=O)Nc3ccccc3)C3CCCC3)cc2c1	·	·	·	–	–	·
O=[N+]([O-])c1cnc(Sc2ccncn2)s1	–	–	–	70	–	–
O=C(CSc1nc2cccnc2n1C1CCCCC1)Nc1ccccc1F	·	·	·	–	–	·
COCCN1CCN(C(=O)c2ccc3nc(Cc4ccc(OC)c(OC)c4)oc3c2)CC1	·	–	–	·	·	–
CC(=O)Oc1ccc2occ(C(=O)c3ccccc3)c2c1	·	·	–	·	·	–
N#Cc1c(SCC(N)=O)nc2c(c1-c1ccncc1)CCCC2	–	–	–	–	–	–
CCC(CN1CCN(C)CC1)NC(=O)Cc1sc(C)nc1-c1ccc(F)cc1 (stereo not drawn)	·	·	·	–	–	·
CC(C)CC(=O)/C(=C/c1ccc(N(C)C)cc1)n1cncn1	·	–	–	·	·	–
Cc1ccc(NC(=O)c2cccs2)cc1NC(=O)c1cc2c(C)nn(-c3ccccc3)c2s1	·	·	·	–	70	·
CCN(Cc1ccccc1)S(=O)(=O)c1ccccc1Br	·	·	–	·	·	–
SMILES	Tb hexokinase	PHOSPHO1 block	PfGluPho inh	PGE2 EP2 inh	EP2 mod	HKDC1 inh
CC(Sc1ccc(S(=O)(=O)N2CCOCC2)cn1)C(=O)Nc1ccc(Cl)cc1Cl (stereo not drawn)	·	·	–	·	·	–
O=C(CN1CCC(O)(c2cccnc2)CC1)Nc1ccccn1	·	·	·	·	–	·
Cc1nn(C)c(Cl)c1S(=O)(=O)NC1(c2ccc(F)cc2)CC1	·	·	·	–	–	·
Cc1cccc(N(C(=O)c2csnn2)C(C(=O)NC(C)(C)C)c2sccc2C)c1 (stereo not drawn)	·	·	·	–	–	·
CCOC(=O)c1sc2ccccc2c1OC(=O)c1ccccc1	–	–	–	–	65	–
Cc1nn(CCOc2ccccc2)c(=O)n1-c1ccccc1	–	62.3	–	–	–	–
C=C(C)Cn1c(SCC(=O)Nc2ccc(OC)cc2)nc2sc3c(c2c1=O)CCCC3	·	·	·	–	–	·
NC(=O)c1c(NC(=O)c2cc3ccccc3o2)sc2c1CCC2	–	–	–	42	–	–
Oc1ccccc1C=NCCCCCCN=Cc1ccccc1O	–	–	–	–	62.4	–
c1ccc(-n2c3ccccc3c3ccccc32)cc1	–	–	–	–	64	–
NNC(=O)c1cccc(S(=O)(=O)Nc2cccc(C(F)(F)F)c2)c1	–	–	–	–	–	–
CSc1nnc(NC(=O)CCc2ccccc2)s1	–	82.4	–	–	–	–
Clc1ccccc1-c1nnc2sc(-c3ccncc3)nn12	–	–	–	–	–	–
Cc1nc2nc(C)n(-c3ccccc3)c2s1	–	71	–	–	–	–
CCCC(=O)N1CCCC(c2nc3c(nnn3Cc3cc(C)ccc3C)c(=O)[nH]2)C1 (stereo not drawn)	·	·	·	–	63.6	·
CCC(NC(=O)Cn1c(=O)oc2ccc(C)cc21)c1c(C)nn(CC)c1C (stereo not drawn)	·	·	·	–	–	·
COc1ccc(C2CC(=O)N3CN(c4ccc(C)c(Cl)c4)CSC3=C2C#N)cc1 (stereo not drawn)	–	83	70	–	–	–
CCOC(=O)c1cc2c(ccn2C)n1Cc1ccccc1Cl	–	–	–	–	63	–
CCn1c2cc(C)sc2c2cnn(Cc3ccc(F)cc3)c(=O)c21	·	·	·	·	–	·
CCOc1ccc(-c2nnc(NC(=O)C(C)C)s2)cc1	·	·	·	–	–	·
CS(=O)(=O)Nc1ccc(Nc2c3ccccc3nc3ccccc23)cc1	·	·	·	64	–	·
CCOC(=O)C(=CNNc1cccc(Cl)c1)C(=O)OCC	–	74.5	–	–	–	–
COc1ccc(Nc2cccccc2=O)cc1	–	62.0	–	–	–	–
Nc1ccc(Sc2ccccc2Cl)nc1	·	·	–	·	·	–
CCCCOc1ccc(-c2n[nH]c(=S)n2Cc2ccccc2)cc1	·	–	–	·	·	–
SMILES	Tb hexokinase	PHOSPHO1 block	PfGluPho inh	PGE2 EP2 inh	EP2 mod	HKDC1 inh
COc1ccccc1NC(=O)c1ccc[n+](C)c1	·	·	·	–	–	·
CN1C(CC(=O)Nc2ccc(Cl)cc2Cl)c2ccccc2CC1(C)C (stereo not drawn)	–	–	–	–	61	–
N#CC1=C(N)SC(N)=C(C#N)C1c1ccc(C(F)(F)F)cc1	–	–	·	49.3	–	·
CCOCCCNC(=S)Nc1ccc(S(N)(=O)=O)cc1	–	88	–	–	–	–
Nc1nc(Cl)c2ncn(C3OC(CO)C(O)C3O)c2n1 (stereo not drawn)	·	·	–	·	·	–
C=C1CCN(C(CC(C)C)C(=O)OC)S(=O)(=O)c2ccccc21 (stereo not drawn)	–	–	–	–	–	–
CCOc1ncccc1C(=O)Nc1nc(C(C)(C)C)cs1	–	–	–	–	63.5	–
Cc1ccc2cccc(NS(=O)(=O)c3cn(C)nc3C)c2n1	·	·	·	–	–	·
CNc1nc2c(C)cccn2c(=O)c1C=NCc1ccccc1	–	–	–	·	61	–
COc1ccc(C2C(C(C)=O)=C(C)N=c3s/c(=C\c4ccco4)c(=O)n32)c(OC)c1 (stereo not drawn)	–	94	–	–	–	–
COc1ccc(CCC(=O)N(C)c2nnc(-c3ccncc3)s2)cc1	·	·	·	–	–	·
